Tests used:
Adenosine receptor A1 = target: T1, Adenosine receptor A1 (Homo sapiens, UniProt P30542); assay: Displacement of [3H]DPCPX from human adenosine A1 receptor expressed in CHO-A1 cells after 60 mins; assay type: cell-based
T1 sequence (P30542 whole entry): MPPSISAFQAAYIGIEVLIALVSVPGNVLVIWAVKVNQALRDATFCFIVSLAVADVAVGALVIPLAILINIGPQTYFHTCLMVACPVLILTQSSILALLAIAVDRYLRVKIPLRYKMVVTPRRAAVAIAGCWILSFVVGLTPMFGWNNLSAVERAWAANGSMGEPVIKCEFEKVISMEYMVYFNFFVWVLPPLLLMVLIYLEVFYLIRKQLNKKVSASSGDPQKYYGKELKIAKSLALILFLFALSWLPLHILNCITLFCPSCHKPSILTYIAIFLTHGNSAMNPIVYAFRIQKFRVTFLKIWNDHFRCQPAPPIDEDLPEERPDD
How it was run: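 Competition binding on membranes from CHO cells expressing human A1 receptor, labelled with 2 nM [3H]DPCPX. Non-specific binding defined with (R)-PIA. Incubation at 25 °C for 60 min, then filtration and beta scintillation counting. Result given as Ki (nM) or % inhibition at the single test concentration. Means of four separate assays, each in triplicate.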

Adenosine receptor A2a [1] = target: T2, Adenosine receptor A2a (Homo sapiens, UniProt P29274); assay: Displacement of [3H]ZM241385 from human adenosine A2a receptor expressed in HeLa cells at 10 uM after 30 mins; assay type: cell-based
T2 sequence (P29274 whole entry): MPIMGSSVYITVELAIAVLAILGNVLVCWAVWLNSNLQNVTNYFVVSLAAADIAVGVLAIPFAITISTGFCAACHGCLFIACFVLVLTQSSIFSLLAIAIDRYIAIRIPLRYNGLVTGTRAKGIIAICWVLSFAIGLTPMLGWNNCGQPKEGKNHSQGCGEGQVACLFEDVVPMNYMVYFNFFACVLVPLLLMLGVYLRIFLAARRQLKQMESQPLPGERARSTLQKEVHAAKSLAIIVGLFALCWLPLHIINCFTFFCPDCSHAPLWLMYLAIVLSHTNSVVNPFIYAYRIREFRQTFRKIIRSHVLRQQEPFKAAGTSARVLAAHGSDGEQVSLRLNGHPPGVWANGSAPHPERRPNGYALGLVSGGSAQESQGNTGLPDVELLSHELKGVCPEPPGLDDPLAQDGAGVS
How it was run: (§1)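 [3H]ZM241385 specific binding in HeLa cells expressing human A2A receptor. Incubation at 25 °C for 30 min, followed by filtration and beta scintillation counting. Output is Ki (nM) or % inhibition at the single test concentration. Values are means of four separate assays, each performed in triplicate.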

[2] = target: T3, Adenosine receptor A2b (Homo sapiens) (UniProt P29275); assay: Displacement of [3H]DPCPX from human adenosine A2b receptor expressed in HEK293 cells at 10 uM after 30 mins; assay type: cell-based
T3 sequence (whole entry): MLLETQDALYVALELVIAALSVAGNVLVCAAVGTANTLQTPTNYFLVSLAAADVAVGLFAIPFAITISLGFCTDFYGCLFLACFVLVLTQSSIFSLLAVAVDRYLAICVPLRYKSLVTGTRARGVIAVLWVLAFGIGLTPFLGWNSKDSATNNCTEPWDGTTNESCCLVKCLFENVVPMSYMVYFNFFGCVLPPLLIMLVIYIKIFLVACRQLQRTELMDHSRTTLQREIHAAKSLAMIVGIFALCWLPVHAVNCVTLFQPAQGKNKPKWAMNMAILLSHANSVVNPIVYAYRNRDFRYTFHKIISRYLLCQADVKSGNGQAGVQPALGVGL
How it was run: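 Human A2B receptor expressed in HEK-293 cells, with displacement of [3H]DPCPX. Incubated at 25 °C for 30 min, then filtered and counted by beta scintillation. Reported as Ki (nM) or percentage inhibition at the single test concentration. Means of four independent assays, each run in triplicate.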

Adenosine receptor A3 [3] = target: T4, Adenosine receptor A3 (Homo sapiens, UniProt P0DMS8); assay: Displacement of [3H]NECA from human adenosine A3 receptor expressed in HeLa cells after 180 mins; assay type: cell-based
T4 sequence (P0DMS8 whole entry): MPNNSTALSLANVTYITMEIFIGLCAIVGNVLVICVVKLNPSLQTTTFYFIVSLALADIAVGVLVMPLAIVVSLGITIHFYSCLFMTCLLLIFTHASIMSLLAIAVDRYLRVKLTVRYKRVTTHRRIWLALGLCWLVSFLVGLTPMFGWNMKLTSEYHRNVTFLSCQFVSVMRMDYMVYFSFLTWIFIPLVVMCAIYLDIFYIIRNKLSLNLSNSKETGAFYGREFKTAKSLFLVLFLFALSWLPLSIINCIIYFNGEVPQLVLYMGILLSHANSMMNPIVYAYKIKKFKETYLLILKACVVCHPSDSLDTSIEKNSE
How it was run: (§2)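 HeLa cells expressing human A3 receptor, with displacement of [3H]NECA. Incubated at 25 °C for 180 min, then filtered and counted by beta scintillation. Ki (nM) or percentage inhibition at the single test concentration. Means of four assays, each in triplicate.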

Adenosine receptor A2a [4] = target: T2, Adenosine receptor A2a; assay: Displacement of [3H]ZM241385 from human adenosine A2a receptor expressed in HeLa cells after 30 mins; assay type: cell-based; how it was run: as §1
Adenosine receptor A2b [5] = target: T5, Adenosine receptor A2b (Homo sapiens, UniProt P29275); assay: Displacement of [3H]DPCPX from human adenosine A2b receptor expressed in HEK293 cells after 30 mins; assay type: cell-based
T5 sequence (P29275 whole entry): T3 sequence (whole entry)

[6] = target: T6, Adenosine receptor A3 (Homo sapiens) (UniProt P0DMS8); assay: Displacement of [3H]NECA from human adenosine A3 receptor expressed in HeLa cells at 10 uM after 180 mins; assay type: cell-based; how it was run: as §2
T6 sequence (whole entry): T4 sequence (P0DMS8 whole entry)

Homo sapiens [7] = species: Homo sapiens; assay: Selectivity ratio of Ki for human adenosine A2a receptor to Ki for human A1 receptor
Homo sapiens [8] = species: Homo sapiens; assay: Selectivity ratio of Ki for human adenosine A2b receptor to Ki for human A1 receptor
[9] = Binding affinity to bovine adenosine A2a receptor; parameters: species or system Bos taurus
Adenosine receptor A3 [10] = target: T7, Adenosine receptor A3 (Bos taurus, UniProt Q0VC81); assay: Binding affinity to bovine adenosine A3 receptor
T7 sequence (Q0VC81 whole entry): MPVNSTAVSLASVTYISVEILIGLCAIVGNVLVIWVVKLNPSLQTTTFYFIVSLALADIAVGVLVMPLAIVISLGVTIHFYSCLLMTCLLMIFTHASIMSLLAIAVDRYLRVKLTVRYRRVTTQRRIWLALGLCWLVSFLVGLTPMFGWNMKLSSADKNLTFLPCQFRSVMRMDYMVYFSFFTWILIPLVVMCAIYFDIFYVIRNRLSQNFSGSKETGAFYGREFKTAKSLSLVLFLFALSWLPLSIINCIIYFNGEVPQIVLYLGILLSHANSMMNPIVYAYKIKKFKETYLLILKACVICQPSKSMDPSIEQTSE

Adenosine receptor A2b [11] = target: T5, Adenosine receptor A2b; assay: Binding affinity to human adenosine A2b receptor
How it was run: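 Competition binding on human A2B receptors expressed in HEK-293 cells, displacing [3H]DPCPX. Bound radioactivity was separated by filtration and counted by beta scintillation. Values are means of four separate assays, each run in triplicate.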

[12] = target: T8, Adenosine receptor A1 (Bos taurus) (UniProt P28190); assay: Binding affinity to bovine adenosine A1 receptor at 34 uM
T8 sequence (whole entry): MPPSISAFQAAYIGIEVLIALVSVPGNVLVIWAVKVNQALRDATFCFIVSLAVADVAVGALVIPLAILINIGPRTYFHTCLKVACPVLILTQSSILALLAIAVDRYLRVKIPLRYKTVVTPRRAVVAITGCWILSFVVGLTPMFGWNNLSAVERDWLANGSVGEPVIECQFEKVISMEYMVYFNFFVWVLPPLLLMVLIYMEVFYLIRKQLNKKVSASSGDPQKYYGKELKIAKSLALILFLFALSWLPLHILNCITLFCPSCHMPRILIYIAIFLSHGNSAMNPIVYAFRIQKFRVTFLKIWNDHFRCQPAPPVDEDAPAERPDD

Bos taurus = species: Bos taurus; assay: Binding affinity to bovine adenosine A2a receptor at 34 uM
[13] = Binding affinity to human adenosine A2 receptor

For `Cc1nn(C(C)c2ccccc2)c(=O)c2nc(C)n3nc(-c4ccccc4)cc3c12` (configuration not stated), the Ki (Adenosine receptor A1) was 3.08 µM, the inhibition (Adenosine receptor A2a [1]) was < 50% and the inhibition [2] was < 50%. For the same compound, the Ki (Adenosine receptor A3 [3]) was 4.73 µM.

For `Cc1nn(Cc2ccccc2)c(=O)c2ncn3nc(-c4ccsc4)cc3c12`, the Ki (Adenosine receptor A1) was 0.0853 µM, the Ki (Adenosine receptor A2a [4]) was 7.36 µM and the Ki (Adenosine receptor A2b [5]) was 4.65 µM. For the same compound, the inhibition [6] was < 50%, the fold change (FC) (Homo sapiens [7]) was 90 and the fold change (FC) (Homo sapiens [8]) was 56.

For `O=c1c(-c2ccccc2)nnc2n(-c3ccccc3)c3ccccc3n12`, the Ki [9] was > 10 µM and the Ki (Adenosine receptor A3 [10]) was > 1 µM.

In the case of `COc1ccc(CCCn2ncc3c2nc(N)n2nc(-c4ccco4)nc32)cc1`, the Ki (Adenosine receptor A3 [10]) is reported as > 10 µM and the Ki (Adenosine receptor A2b [11]) is reported as > 10 µM.

`COc1ccc(-c2nc3c(O)nc4ccccc4n3n2)cc1` showed an inhibition [12] of 0% and an inhibition (Bos taurus) of 8.7%.

In the case of `Cc1nn(Cc2ccccc2)c(=O)c2ncn3nc(-c4ccccc4)cc3c12`, the Ki (Adenosine receptor A1) is reported as 0.104 µM, the inhibition (Adenosine receptor A2a [1]) is reported as < 50% and the Ki (Adenosine receptor A2b [5]) is reported as 7.56 µM. The inhibition [6] was < 50%.

`O=C(Cc1cccc2ccccc12)Nc1nc2nn(CCCc3ccccc3)cc2c2nc(-c3ccco3)nn12` gave a Ki (Adenosine receptor A3 [10]) of 0.3 µM and a Ki [13] of 0.8 µM.

Reference: ChEMBL document CHEMBL1275345, “Pyrazolo[1',5':1,6]pyrimido[4,5-d]pyridazin-4(3H)-ones as selective human A(1) adenosine receptor ligands” (Bioorg Med Chem, 2010)
